B1: FLT3-L: FLT3 ligand from PeproTech (protein, UniProt P49771 27-235, looked up)
Fms-related tyrosine kinase 3 …: TQDCSFQHSPISSDFAVKIRELSDYLLQDYPVTVASNLQDEELCGGLWRLVLAQRWMERLKTVAGSKMQGLLERVNTEIHFVTKCAFQPPPSCLRFVQTNISRLLQETSEQLVALKPWITRQNFSRCLELQCQPDSSTLPPPWSPRPLEATAPTAPQPPLLLLLLLPVGLLLLAAAWCLHWQRTRRRTPRPGEQVPPVPSPQDLLLVEH

Columns and labels:
[1] = tested on: primary cells from MDS/AML patients; experiment: Clonogenic assay in semi-solid medium; assay type: cell-based, human; conditions: 14 days, 34 MDS/AML patient samples
[2] = tested on: SKM1, K562, KG1a, THP-1, and HL60 cell lines; experiment: Apoptosis, Annexin V-positive cells at day 3, five cell lines; assay type: cell-based, human; conditions: IC10 APR alone, day 3, cell lines tested
Procedure, shortened: (§1)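 Human myeloid lines in RPMI 1640 with 10% FBS, 1% penicillin/streptomycin and 1% GlutaMAX. Log-phase cells seeded at 2x10^5/mL. Drugs added once at day 0: IC10 APR, IC50 AZA, or both at these concentrations. Annexin V-positive cells scored at day 3. Results given as means ± SD; Mann-Whitney test, two-sided.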

SKM1 cell line = experiment: Transcriptomic analysis; assay type: cell-based, human; conditions: IC10 APR vs untreated SKM1 cells, GSEA
[3] = tested on: SKM1, K562, KG1a, THP-1, and HL60 cell lines; experiment: Cell cycle distribution 24 hours after treatment, five cell lines; assay type: cell-based, human; conditions: IC10 APR alone, various cell lines tested
[4] = tested on: SKM1, K562, KG1a, THP-1, and HL60 cell lines; experiment: Cytotoxicity; assay type: cell-based, human; conditions: all of the cell lines tested (SKM1, K562, KG1a, THP-1, HL60)
SKM1 cells [5] = experiment: Cell cycle distribution 24 hours after treatment; assay type: cell-based, human; conditions: SKM1, 24 hours after exposure, IC10 APR with or without IC50 AZA
SKM1 cells [6] = experiment: Cytotoxicity; assay type: cell-based, human
HL60 cells = experiment: Cytotoxicity; assay type: cell-based; conditions: Homo sapiens, HL-60, 72 h, read-out: IC50 (proliferation)
SKM1 cells [7] = experiment: Apoptosis, Annexin V-positive cells at day 3; assay type: cell-based, human; conditions: SKM1, day 3, IC10 APR and/or IC50 AZA
Procedure, shortened: as §1

Molecule	reduction of myeloid and erythroid colony growth [1]	induction of apoptosis [2]	ROS-induced genes NES (SKM1 cell line; 18 hours)	early apoptotic program NES (SKM1 cell line)	p53 pathway Normalized Enrichment Score (NES) (SKM1 cell line)	effect on cell cycle distribution [3]	50% inhibitory concentrations (IC50), cell proliferation [4]	cells in G0/G1 phase (SKM1 cells [5])	IC50 fold lower for the SKM1 cell line compared to the other AML lines (SKM1 cells [6]; SKM1 vs K562, KG1a, THP-1, HL60)	IC50 (HL60 cells)	apoptotic cells (Annexin V-positive) (SKM1 cells [7])	IC50 (SKM1 cells [6]; Homo sapiens, SKM-1, 72 h, read-out: IC50 (proliferation))	effect on SKM1 cell proliferation (SKM1 cells [6]; FLT3-L on its own, 0.1 to 100 ng/mL)
COCC1(CO)C(=O)C2CCN1CC2 (centres unmarked) [APR, PRIMA-1^Met]	approximately 60%	did not induce apoptosis	1.2	1.1	1.2	did not affect the cell cycle distribution	in the micromolar range	62%	at least 2 fold	–	–	–	–
Nc1ncn([C@@H]2O[C@H](CO)[C@@H](O)[C@H]2O)c(=O)n1 [AZA, 5-azacitidine]	30%	–	–	–	–	–	–	–	–	4500 nM	19%	540 nM	–
B1	–	–	–	–	–	–	–	–	–	–	–	–	did not affect SKM1 cell proliferation

— PMC7271596 (Haematologica, 2019)
